Measured values reported in ChEMBL document CHEMBL1629563, “Pharmacokinetic and safety evaluation of BILR 355, a second-generation nonnucleoside reverse transcriptase inhibitor, in healthy volunteers” (Antimicrob Agents Chemother, 2008).

Legend:
Homo sapiens [1] = test: Toxicity in healthy human assessed as occurrence of migraine at 25 mg, po administered as single dose relative to control; format: organism-based; conditions: in vivo
Homo sapiens [2] = test: Toxicity in healthy human assessed as occurrence of palpitations at 12.5 mg, po administered as single dose relative to control; format: organism-based; conditions: in vivo
Homo sapiens [3] = test: Toxicity in healthy human assessed as occurrence of palpitations at 25 mg, po administered as single dose relative to control; format: organism-based; conditions: in vivo
Homo sapiens [4] = test: Toxicity in healthy human assessed as occurrence of herpes simplex at 75 mg, po administered as single dose relative to control; format: organism-based; conditions: in vivo
Homo sapiens [5] = test: Toxicity in healthy human assessed as occurrence of frequent bowel movements at 25 mg, po administered as single dose relative to control; format: organism-based; conditions: in vivo
[6] = Half life in healthy human at 62.5 mg, po administered as single dose coadministered with 100 mg of ritonavir; format: ADME, organism-based; conditions: in vivo
[7] = Apparent volume of distribution in terminal phase in high fat fed healthy human at 50 mg, po administered as single dose coadministered with 100 mg of ritonavir; format: ADME, organism-based; conditions: in vivo, read-out: Vz/F
Method in brief: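 Fed cohort: healthy males ate an FDA-recipe high-fat breakfast (about 150/250/500-600 cal from protein/carbohydrate/fat) 30 min before a 50 mg oral dose of BILR 355 in PEG solution. Ritonavir 100 mg was given 10 h before and with the dose. Plasma was sampled over 144 h and assayed by LC-MS/MS. Noncompartmental analysis gave Cmax and Vz/F. Vss/F = CL/F·(MRTp.o. − 1/Ka).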

[8] = Apparent volume of distribution at steady state in healthy human at 25 mg, po administered as single dose coadministered with 100 mg of ritonavir; format: ADME, organism-based; conditions: in vivo, read-out: Vss/F
Method in brief: (§1)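 Healthy male volunteers, fasted overnight, got one oral dose of BILR 355 in PEG solution with 200 ml water. Ritonavir 100 mg was given 10 h before and again with the dose. Plasma was sampled (EDTA) from predose to 144 h and assayed by validated LC-MS/MS. Cmax and Vz/F came from noncompartmental analysis. Vss/F = CL/F·(MRTp.o. − 1/Ka), with Ka from compartmental modelling.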

[9] = Apparent volume of distribution at steady state in healthy human at 37.5 mg, po administered as single dose coadministered with 100 mg of ritonavir; format: ADME, organism-based; conditions: in vivo, read-out: Vss/F; method in brief: as §1
Homo sapiens [10] = test: Ratio of AUC (0 to infinity) in human at 50 mg, po in presence of 100 mg of ritonavir to AUC (0 to infinity) in human at 50 mg, po; format: ADME, organism-based; conditions: in vivo
Homo sapiens [11] = test: Toxicity in high fat fed healthy human assessed as occurrence of aphthous stomatitis at 50 mg, po administered as single dose coadministered with 100 mg of ritonavir; format: organism-based; conditions: in vivo
Homo sapiens [12] = test: Toxicity in healthy human assessed as occurrence of diarrhea at 87.5 mg, po administered as single dose coadministered with 100 mg of ritonavir; format: organism-based; conditions: in vivo
Homo sapiens [13] = test: Toxicity in healthy human assessed as occurrence of fatigue at 12.5 mg, po administered as single dose coadministered with 100 mg of ritonavir; format: organism-based; conditions: in vivo
Homo sapiens [14] = test: Toxicity in healthy human assessed as occurrence of maculopapular rash at 75 mg, po administered as single dose coadministered with 100 mg of ritonavir; format: organism-based; conditions: in vivo
[15] = AUC (0 to last) in healthy human at 25 mg, po administered as single dose; format: ADME, organism-based; parameters: dose 25 mg, route oral, time 0 - last; conditions: plasma
Method in brief: (§2)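 Healthy male volunteers, six active plus two placebo per dose group, single oral dose in PEG solution with 200 ml water after overnight fast; breakfast 60 to 90 min post-dose. EDTA plasma sampled predose to 144 h. Assayed by validated LC-MS/MS after protein precipitation. Noncompartmental analysis, AUC by linear up/log down trapezoidal rule; Vss = CL/F·(MRTp.o. − 1/Ka).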

[16] = AUC (0 to last) in healthy human at 50 mg, po administered as single dose; format: ADME, organism-based; parameters: dose 50 mg, route oral, time 0 - last; conditions: plasma; method in brief: as §2
[17] = Apparent oral clearance in healthy human at 5 mg, po administered as single dose; format: ADME, organism-based; conditions: in vivo; method in brief: as §2
Homo sapiens [18] = test: Toxicity in healthy human assessed as occurrence of abdominal pain at 1 mg, po administered as single dose relative to control; format: organism-based, Abdomen; conditions: in vivo
[19] = Apparent volume of distribution in terminal phase in healthy human at 12.5 mg, po administered as single dose; format: ADME, organism-based; conditions: in vivo, read-out: Vz/F
Method in brief: (§3)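 Single fasting oral dose of BILR 355 in PEG solution with 200 ml tap water, given to healthy males. Standard breakfast came 60-90 min after the dose. EDTA plasma was sampled predose to 144 h, stored below −18°C and assayed by LC-MS/MS after protein precipitation. Noncompartmental analysis gave Vz/F. Vss/F = CL/F·(MRTp.o. − 1/Ka), with Ka from compartmental modelling.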

[20] = Apparent volume of distribution in terminal phase in healthy human at 50 mg, po administered as single dose; format: ADME, organism-based; conditions: in vivo, read-out: Vz/F; method in brief: as §3
[21] = Renal clearance in healthy human at 12.5 mg, po administered as single dose by high-pressure liquid chromatography-tandem mass spectrometry/mass spectrometry method; format: ADME, organism-based, Kidney; conditions: in vivo, read-out: CL_renal (converted)
[22] = Drug excretion in healthy human urine assessed as unchanged drug at 50 mg, po administered as single dose by high-pressure liquid chromatography-tandem mass spectrometry/mass spectrometry method; format: ADME, organism-based; conditions: read-out: Drug uptake
Method in brief: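 Urine was collected by weight after one oral dose of BILR 355 in PEG solution in fasted healthy males. Intervals were predose blank, 0-6, 6-24 and 24-72 h, with the bladder voided before each. Aliquots were stored at −20°C and assayed by LC-MS/MS. fe = amount of unchanged drug excreted (Ae) as a percentage of the administered dose.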

[23] = AUC (0 to infinity) in healthy human at 87.5 mg, po administered as single dose coadministered with 100 mg of ritonavir; format: ADME, organism-based; parameters: dose 87.5 mg, time infinity, route oral; conditions: plasma
Method in brief: (§4)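 Healthy male volunteers, fasted. Ritonavir 100 mg given 10 h before and again together with single oral BILR 355 in PEG solution. EDTA plasma sampled predose to 144 h. LC-MS/MS assay after protein precipitation. Noncompartmental analysis, AUC by linear up/log down trapezoidal rule; Vss = CL/F·(MRTp.o. − 1/Ka).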

[24] = AUC (0 to last) in healthy human at 87.5 mg, po administered as single dose coadministered with 100 mg of ritonavir; format: ADME, organism-based; parameters: dose 87.5 mg, route oral, time 0 - last; conditions: plasma; method in brief: as §4
[25] = AUC (0 to last) in high fat fed healthy human at 50 mg, po administered as single dose coadministered with 100 mg of ritonavir; format: ADME, organism-based; parameters: dose 50 mg, route oral, time 0 - last; conditions: plasma
Method in brief: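 Fed cohort of 6 healthy men given an FDA-type high-fat breakfast (about 150, 250 and 500 to 600 cal from protein, carbohydrate and fat) 30 min before dosing. Ritonavir 100 mg given 10 h earlier and again with the single oral dose in PEG solution. Plasma sampled to 144 h, LC-MS/MS, noncompartmental analysis.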

[26] = Cmax in healthy human at 62.5 mg, po administered as single dose coadministered with 100 mg of ritonavir by high-pressure liquid chromatography-tandem mass spectrometry/mass spectrometry method; format: ADME, organism-based; parameters: dose 62.5 mg, route oral; conditions: in vivo; method in brief: as §1
[27] = Half life in healthy human at 5 mg, po administered as single dose coadministered with 100 mg of ritonavir; format: ADME, organism-based; conditions: in vivo
Homo sapiens [28] = test: Toxicity in healthy human assessed as occurrence of fatigue at 12.5 mg, po administered as single dose relative to control; format: organism-based; conditions: in vivo

half-life [6]: 584 min | Vd/F [7]: 100 L | Vd/F [8]: 102 L | Vd/F [9]: 105 L | Ratio (Homo sapiens [10]): 15.5 | AUC(0-t) [15]: 128 ng·h/mL | AUC(0-t) [16]: 406 ng·h/mL | CL/F [17]: 2480 mL/min | Vd/F [19]: 1430 L | Vd/F [20]: 460 L | CL renal [21]: 6.85 mL/min | dose excreted [22]: 0.485% | AUC(0-inf) [23]: 11800 ng·h/mL | AUC(0-t) [24]: 11700 ng·h/mL | AUC(0-t) [25]: 7970 ng·h/mL | Cmax [26]: 653 ng/mL | half-life [27]: 882 min
SMILES: CCN1c2ncc(CCOc3cc[n+]([O-])c4ccccc34)cc2C(=O)N(C)c2cccnc21 [BILR 355]
Activity (Homo sapiens [1]): 0% | Activity (Homo sapiens [2]): 0% | Activity (Homo sapiens [3]): 0% | Activity (Homo sapiens [4]): 0% | Activity (Homo sapiens [5]): 0% | Activity (Homo sapiens [11]): 0% | Activity (Homo sapiens [12]): 16.7% | Activity (Homo sapiens [13]): 0% | Activity (Homo sapiens [14]): 0% | Activity (Homo sapiens [18]): 0% | Activity (Homo sapiens [28]): 20%
